Data on two molecules can be found in ChEMBL document CHEMBL1131066, “2-Substituted aminopyrido[2,3-d]pyrimidin-7(8H)-ones. structure-activity relationships against selected tyrosine kinases and in vitro and in vivo anticancer activity” (J Med Chem, 1998).

Structures are written as SMILES. Values joined by “and” are separate entries in the source; they are usually repeats but may differ in a detail not shown here. Equal entries are not always repeated.

For assay [1], the target named is Platelet-derived growth factor receptor (PDGFr) (Rattus norvegicus, UniProt P20786+Q05030). Briefly: Inhibition of PDGF-induced autophosphorylation of PDGF-R in C6 cells.
Assay [2] deals with NIH3T3. Briefly: Inhibition of NIH3T3 proliferation by sulforhodamine B assay. The assay is classed as functional, cell-based, Mus musculus. For orientation: The SRB assay estimates cell density from bound dye.
The target in assay [3] is Epidermal growth factor receptor (Homo sapiens, UniProt P00533). Briefly: Inhibitory concentration was evaluated against epidermal growth factor receptor (EGFr) tyrosine kinase.
In assay [4] the target is T1, Fibroblast growth factor receptor 1 (Homo sapiens, UniProt P11362). Nature of the assay: Inhibitory concentration evaluated against fibroblast growth factor receptor 1.
Assay [5] addresses Proto-oncogene tyrosine-protein kinase Src (Gallus gallus, UniProt P00523). Nature of the assay: Inhibition of avian c-Src tyrosine kinase.
For assay [6], the target named is Platelet-derived growth factor receptor beta (Mus musculus, UniProt P05622). Nature of the assay: Inhibitory concentration was evaluated against Platelet-derived growth factor receptor beta (PDGFr) tyrosine kinase.
Assay [7] deals with C6. Briefly: C6 cell growth in soft agar with discontinued treatment. The assay is classed as functional, cell-based, Rattus norvegicus. In outline: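 C6 rat glioma cells given 3-day exposure to a concentration series, then washed free of inhibitor and plated in drug-free soft agar; colonies stained and counted after two weeks. IC50; mean of two experiments, each in duplicate.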

The subject of assay [8] is C6. Nature of the assay: C6 cell growth in soft agar with continuous treatment. The assay is classed as functional, cell-based, Rattus norvegicus. The essentials:
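C6 rat glioma cells (F10 Ham's with 15% horse serum, 2.5% fetal calf serum) exposed 3 days to a concentration series, then plated in soft agar with compound still present at the same concentration; colonies stained and counted after two weeks. IC50; mean of two experiments, each in duplicate.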

The test system of assay [9] is C6. Nature of the assay: Inhibition of C6 cell proliferation in sulforhodamine B assay. The assay is classed as functional, cell-based, Rattus norvegicus. The essentials:
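C6 rat glioma cells (F10 Ham's, 15% horse serum, 2.5% fetal calf serum) seeded and allowed 24 h to attach, then given serial 2-fold compound dilutions; 4 d at 37 °C, 5% CO2; growth read by sulforhodamine B staining. IC50; mean of two experiments, each in triplicate.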

In assay [10] the test system is NIH3T3. Briefly: Growth of NIH3T3 cell colonies in soft agar with discontinued treatment. The assay is classed as functional, cell-based. To be noted: Mus musculus. The essentials: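 PDGF-B-transfected NIH3T3 (NIH3T3/PDGF) cells exposed 3 days to a concentration series, washed free of inhibitor, plated in drug-free soft agar; colonies stained and counted after two weeks. IC50; mean of two experiments, each in duplicate.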

Assay [11] concerns NIH3T3. Nature of the assay: Growth of NIH3T3 cell colonies in soft agar with continuous treatment. The assay is classed as functional, cell-based. The settings on record: Mus musculus. The essentials:
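Soft agar cloning used PDGF-B-transfected NIH3T3 (NIH3T3/PDGF) cells. Cells were exposed 3 days to a concentration series, then plated in soft agar with the matching compound concentration kept present. Colonies were stained and counted after two weeks. IC50; mean of two experiments, each in duplicate.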

Assay [12] deals with Proto-oncogene tyrosine-protein kinase Src (Homo sapiens, UniProt P12931). Briefly: Inhibition of c-Src tyrosine kinase. The assay is classed as functional. The essentials: (§1)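 Recombinant kinases (PDGFr-β, FGFr-1, c-Src), enzyme inhibition IC50. Mean of at least two separate determinations, each done in triplicate; replicate values typically varied under 30%.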
Assay [13] relates to COLO 205. Nature of the assay: Net reduction in tumor burden between first and last treatments of COLO 205 cell tumors in mice at 40 mg/kg peroral dose, days 9-23 administration. The assay is classed as functional. The settings on record: route oral. The essentials:
(§2)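 NCr nu/nu nude mice (18–22 g, 6–8 per group, randomized) had tumor fragments, kept by serial passage in nude mice, implanted in the right axilla on day 0. Mice were dosed by average cage weight on the listed days, over a range from toxic to ineffective doses. Vehicle was 50 mM sodium lactate pH 4.0 or 0.5% methyl cellulose suspension. Net log cell kill was taken between first and last treatments.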

The subject of assay [14] is C6. Nature of the assay: Difference in days for treated (T) and control (C) C6 glioma cell tumors to reach 750 mg in mice at 50 mg/kg peroral dose, days 1-15 administration. The assay is classed as functional. The settings on record: route oral. In outline:
(§3)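 Nude mice (NCr nu/nu), 18–22 g, 6–8 per group, randomized and implanted with serially passaged tumor fragments in the right axilla on day 0. Dosed by average cage weight. Vehicle was 50 mM sodium lactate buffer, pH 4.0, or a 0.5% methyl cellulose suspension for one compound. Cisplatin was given in saline. T − C is the difference in days for treated and control tumors to reach 750 mg.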

The test system of assay [15] is HT-29. Briefly: Difference in days for treated (T) and control (C) HT-29 cell tumors to reach 750 mg in mice at 44 mg/kg peroral dose, days 15-29 administration. The assay is classed as functional. To be noted: route oral. In outline:
as §3

For assay [16], the system named is SK-OV-3. Nature of the assay: Difference in days for treated (T) and control (C) SKOV-3 cell tumors to reach 750 mg in mice at 40 mg/kg peroral dose, days 15-29 administration. The assay is classed as functional. The settings on record: route oral. In outline:
as §3

Assay [17] concerns COLO 205. Nature of the assay: Difference in days for treated (T) and control (C) COLO 205 cell tumors to reach 750 mg in mice at 40 mg/kg peroral dose, days 9-23 administration. The assay is classed as functional. To be noted: route oral. The essentials:
as §3

In assay [18] the test system is MCF7. Nature of the assay: Difference in days for treated (T) and control (C) MCF-7 cell tumors to reach 750 mg in mice at 50 mg/kg peroral dose, days 1-15 administration. The assay is classed as functional. The settings on record: route oral. The essentials: as §3
Assay [19] deals with Mus musculus. Nature of the assay: Difference in days for treated (T) and control (C) PDGF-transfected fibroblast tumors to reach 750 mg in mice at 50 mg/kg peroral dose, days 1-15 administration. The assay is classed as functional. The settings on record: route oral. The essentials: as §3
Assay [20] relates to Mus musculus. Briefly: Weight change of PDGF-transfected fibroblast cells in mice at 50 mg/kg peroral dose, days 1-15 administration. The assay is classed as functional. To be noted: route oral. The essentials:
(§4)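 Nude mice (NCr nu/nu, 18–22 g, 6–8 per group) were randomized and implanted with serially passaged tumor fragments in the right axilla on day 0. Oral dosing was based on average cage weight, on the days stated, over a dose range from toxic to ineffective. Vehicle was 50 mM sodium lactate buffer, pH 4.0, or 0.5% methyl cellulose suspension. Host weight change is reported as maximum treatment-related loss.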

Assay [21] concerns MCF7. Nature of the assay: Net reduction in tumor burden between first and last treatments of MCF-7 cell tumors in mice at 50 mg/kg peroral dose, days 1-15 administration. The settings on record: route oral. The assay is classed as functional. In outline:
as §2

The subject of assay [22] is COLO 205. Briefly: Weight change of COLO 205 tumor cells in mice at 40 mg/kg peroral dose, days 9-23 administration. The assay is classed as functional, organism-based. On the set-up: dose 40 mg/kg. In outline: (§5)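 Tumor-bearing nude mice (NCr nu/nu, 18–22 g, 6–8 per group) were implanted in the right axilla with tumor fragments on day 0 and dosed by average cage weight. Vehicle was 50 mM sodium lactate pH 4.0, or 0.5% methyl cellulose suspension; cisplatin was given in saline. Host body weight change is given as the maximum treatment-related weight loss.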

Assay [23] deals with MCF7. Briefly: Weight change of MCF-7 tumor cells in mice at 50 mg/kg peroral dose, days 1-15 administration. The assay is classed as functional, organism-based. On the set-up: dose 50 mg/kg. In outline: as §5
In assay [24] the test system is NIH3T3. Nature of the assay: Growth of NIH3T3 cells in soft agar with continuous treatment. The assay is classed as functional, cell-based. To be noted: Mus musculus. The essentials: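 NIH3T3 cells transfected with PDGF-B exposed to a range of concentrations for 3 days, then cloned in soft agar with the same concentration kept present. Colonies stained and counted after two weeks. IC50; mean of two experiments, each in duplicate.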

Assay [25] concerns the target T1, Fibroblast growth factor receptor 1. Nature of the assay: Inhibition of fibroblast growth factor receptor (FGFr) tyrosine kinase. The essentials: as §1
Assay [26] deals with SK-OV-3. Nature of the assay: Weight change of SK-OV-3 cell tumors in mice at 40 mg/kg peroral dose, days 15-29 administration. The assay is classed as functional. To be noted: route oral. In outline:
as §4

Assay [27] deals with HT-29. Briefly: Weight change of HT-29 tumor cells in mice at 44 mg/kg peroral dose, days 15-29 administration. The assay is classed as functional. To be noted: route oral. The essentials:
as §5

Assay [28] concerns C6. Briefly: Weight change of C6 glioma tumor cells in mice at 50 mg/kg peroral dose, days 1-15 administration. The assay is classed as functional, organism-based. Also on record: dose 50 mg/kg. The essentials:
as §5

Assay [29] has as its target Platelet-derived growth factor receptor (Mus musculus, UniProt P05622+P26618). Briefly: Inhibition of PDGF-induced autophosphorylation of PDGF-R in NIH3T3 cells.

T1 sequence (P11362 whole entry): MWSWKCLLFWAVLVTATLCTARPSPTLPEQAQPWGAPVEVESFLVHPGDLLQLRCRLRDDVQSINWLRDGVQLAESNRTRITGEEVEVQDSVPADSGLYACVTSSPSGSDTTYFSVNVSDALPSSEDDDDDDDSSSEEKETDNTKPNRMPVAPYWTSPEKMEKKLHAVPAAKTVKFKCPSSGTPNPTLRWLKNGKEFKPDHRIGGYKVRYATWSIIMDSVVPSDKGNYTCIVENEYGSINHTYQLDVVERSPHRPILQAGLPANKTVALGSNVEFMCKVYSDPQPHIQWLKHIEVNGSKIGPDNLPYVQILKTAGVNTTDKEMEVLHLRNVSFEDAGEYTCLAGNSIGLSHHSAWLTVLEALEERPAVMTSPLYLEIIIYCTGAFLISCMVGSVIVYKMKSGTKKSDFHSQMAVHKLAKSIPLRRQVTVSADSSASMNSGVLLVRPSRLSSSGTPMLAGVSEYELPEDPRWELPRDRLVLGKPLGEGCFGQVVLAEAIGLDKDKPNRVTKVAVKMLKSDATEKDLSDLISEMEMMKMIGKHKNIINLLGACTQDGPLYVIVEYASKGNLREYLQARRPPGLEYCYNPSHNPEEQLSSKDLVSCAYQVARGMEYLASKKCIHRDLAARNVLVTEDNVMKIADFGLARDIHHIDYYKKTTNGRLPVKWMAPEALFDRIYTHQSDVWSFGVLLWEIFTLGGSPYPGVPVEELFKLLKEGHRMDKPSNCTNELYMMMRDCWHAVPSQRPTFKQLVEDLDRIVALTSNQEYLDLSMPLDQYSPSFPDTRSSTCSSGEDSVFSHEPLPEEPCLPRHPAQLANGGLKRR
Proto-oncogene tyrosine-protein kinase Src (Homo sapiens, UniProt P12931), sequence (P12931 2-536 limits assumed): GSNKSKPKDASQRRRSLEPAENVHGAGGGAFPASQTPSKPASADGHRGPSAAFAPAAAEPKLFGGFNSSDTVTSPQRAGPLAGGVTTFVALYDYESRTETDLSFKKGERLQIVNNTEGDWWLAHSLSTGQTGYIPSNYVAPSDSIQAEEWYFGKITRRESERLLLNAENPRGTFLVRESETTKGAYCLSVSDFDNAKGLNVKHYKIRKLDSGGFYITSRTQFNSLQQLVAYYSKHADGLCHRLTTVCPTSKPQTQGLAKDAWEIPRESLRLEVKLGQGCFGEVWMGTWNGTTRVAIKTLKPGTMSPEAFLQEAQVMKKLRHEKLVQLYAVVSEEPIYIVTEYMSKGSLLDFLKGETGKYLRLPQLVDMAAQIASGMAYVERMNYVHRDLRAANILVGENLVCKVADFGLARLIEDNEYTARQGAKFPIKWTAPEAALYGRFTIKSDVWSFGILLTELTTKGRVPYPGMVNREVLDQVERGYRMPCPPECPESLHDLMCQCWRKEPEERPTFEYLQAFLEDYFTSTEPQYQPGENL
Epidermal growth factor receptor, sequence (P00533 whole entry): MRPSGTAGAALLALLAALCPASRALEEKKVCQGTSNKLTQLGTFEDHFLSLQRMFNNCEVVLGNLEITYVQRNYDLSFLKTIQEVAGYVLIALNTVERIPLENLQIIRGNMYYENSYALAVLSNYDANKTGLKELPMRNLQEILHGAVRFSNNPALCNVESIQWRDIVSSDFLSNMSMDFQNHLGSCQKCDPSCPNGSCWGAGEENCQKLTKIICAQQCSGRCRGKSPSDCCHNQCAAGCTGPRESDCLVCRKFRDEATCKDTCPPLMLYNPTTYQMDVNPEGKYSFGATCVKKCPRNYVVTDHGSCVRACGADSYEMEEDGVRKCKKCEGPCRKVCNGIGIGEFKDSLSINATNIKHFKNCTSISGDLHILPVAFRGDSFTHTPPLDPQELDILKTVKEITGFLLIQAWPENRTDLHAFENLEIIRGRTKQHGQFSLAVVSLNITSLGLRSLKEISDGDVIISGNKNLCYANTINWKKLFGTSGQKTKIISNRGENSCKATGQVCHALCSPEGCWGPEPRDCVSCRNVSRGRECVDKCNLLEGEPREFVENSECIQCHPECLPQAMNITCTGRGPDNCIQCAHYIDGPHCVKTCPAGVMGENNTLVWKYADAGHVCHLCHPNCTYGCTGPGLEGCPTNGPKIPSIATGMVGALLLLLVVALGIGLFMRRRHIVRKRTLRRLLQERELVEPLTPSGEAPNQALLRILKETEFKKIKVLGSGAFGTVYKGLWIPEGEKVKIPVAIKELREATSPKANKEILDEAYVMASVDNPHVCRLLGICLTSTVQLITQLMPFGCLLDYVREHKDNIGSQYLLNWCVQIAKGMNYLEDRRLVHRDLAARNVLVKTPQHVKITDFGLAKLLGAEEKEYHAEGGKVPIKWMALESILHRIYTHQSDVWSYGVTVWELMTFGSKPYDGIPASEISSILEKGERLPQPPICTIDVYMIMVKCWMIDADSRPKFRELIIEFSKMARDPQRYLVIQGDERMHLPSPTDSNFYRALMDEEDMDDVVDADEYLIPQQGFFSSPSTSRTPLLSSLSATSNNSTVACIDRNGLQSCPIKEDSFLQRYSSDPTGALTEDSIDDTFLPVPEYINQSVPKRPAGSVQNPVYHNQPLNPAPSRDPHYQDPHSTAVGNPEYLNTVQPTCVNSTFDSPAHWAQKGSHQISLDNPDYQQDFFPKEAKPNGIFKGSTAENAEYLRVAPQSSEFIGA
Platelet-derived growth factor receptor beta, sequence (P05622 whole entry): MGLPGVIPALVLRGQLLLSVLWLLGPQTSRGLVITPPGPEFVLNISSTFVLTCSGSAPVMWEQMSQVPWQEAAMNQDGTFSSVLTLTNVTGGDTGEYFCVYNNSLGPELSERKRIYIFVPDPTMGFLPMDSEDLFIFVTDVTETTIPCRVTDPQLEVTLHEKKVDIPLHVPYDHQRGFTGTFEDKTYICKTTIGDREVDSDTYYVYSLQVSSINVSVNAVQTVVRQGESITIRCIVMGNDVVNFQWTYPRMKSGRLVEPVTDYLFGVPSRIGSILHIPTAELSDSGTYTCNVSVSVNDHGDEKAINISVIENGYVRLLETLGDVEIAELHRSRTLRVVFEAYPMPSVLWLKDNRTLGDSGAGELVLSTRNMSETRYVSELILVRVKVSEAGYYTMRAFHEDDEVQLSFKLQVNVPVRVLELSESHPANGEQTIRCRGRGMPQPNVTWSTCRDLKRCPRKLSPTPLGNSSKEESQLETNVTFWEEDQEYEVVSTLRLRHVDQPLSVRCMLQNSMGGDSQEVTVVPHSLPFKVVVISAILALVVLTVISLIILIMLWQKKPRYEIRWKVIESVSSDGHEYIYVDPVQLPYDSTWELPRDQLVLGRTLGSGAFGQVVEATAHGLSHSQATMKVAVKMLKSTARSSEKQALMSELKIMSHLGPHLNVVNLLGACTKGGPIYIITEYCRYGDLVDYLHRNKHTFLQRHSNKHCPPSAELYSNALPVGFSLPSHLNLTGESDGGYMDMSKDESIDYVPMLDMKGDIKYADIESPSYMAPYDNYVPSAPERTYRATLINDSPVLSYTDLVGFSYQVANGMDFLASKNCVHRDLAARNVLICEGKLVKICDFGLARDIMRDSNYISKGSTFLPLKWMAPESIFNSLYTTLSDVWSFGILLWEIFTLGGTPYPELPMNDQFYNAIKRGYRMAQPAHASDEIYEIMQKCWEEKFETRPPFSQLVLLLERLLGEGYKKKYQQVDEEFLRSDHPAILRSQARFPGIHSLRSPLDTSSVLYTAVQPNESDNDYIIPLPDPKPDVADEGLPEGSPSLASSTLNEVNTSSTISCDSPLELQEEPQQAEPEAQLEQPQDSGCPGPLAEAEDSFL

As for `Cn1c(=O)c(-c2c(Cl)cccc2Cl)cc2cnc(Nc3ccncc3)nc21`, the IC50 in assay [1] was determined as 680 nM; with NIH3T3 [2] (Mus musculus, NIH3T3), 104 nM; in assay [3], 910 nM; in [4] it was 190 nM; in [5] it was 10 nM; in assay [6], 100 nM. Also, the IC50 came out at 6900 nM in the assay with C6 [7] (Rattus norvegicus, C6); 400 nM in the assay with C6 [8] (Rattus norvegicus, C6); 1100 nM in the assay on C6 [9] (Rattus norvegicus, C6); 350 nM with NIH3T3 [10]; 306 nM with NIH3T3 [11].
For the molecule `CCN(CC)CCOc1cccc(Nc2ncc3cc(-c4c(Cl)cccc4Cl)c(=O)n(C)c3n2)c1`, the IC50 in assay [12] is 9 nM; in the assay with NIH3T3 [2] (nih3t3), 147 nM and 410 nM; in assay [4], 32 nM; with C6 [7] (c6), 2790 nM and 400 nM; with C6 [8] (c6) it was 440 nM and 120 nM; in the assay on C6 [9] (c6) it was 840 nM and 350 nM. Besides, the IC50 in the assay with NIH3T3 [24] stood at 17 nM; in assay [25], 30 nM; in assay [29] it was 1.7 nM; in the assay with NIH3T3 [11], 17 nM. Also, the Net cell kill in the assay on COLO 205 [13] is recorded as -0.4 log10; in the assay on MCF7 [21], -0.6 log10. The T-C is -2 days with C6 [14]; -2.5 days in the assay on HT-29 [15]; -0.4 days in the assay with SK-OV-3 [16]; 6.8 days with COLO 205 [17]; 0.8 days with MCF7 [18]; -0.4 days with Mus musculus [19]. Also, the Weight change is -1.6 g in the assay on Mus musculus [20]; “Weight gain” in the assay with COLO 205 [22]; “Weight gain” with MCF7 [23]; -2 g in the assay with SK-OV-3 [26]; -2 g in the assay with HT-29 [27]; “Weight gain” with C6 [28].

One may read the IC50 as the concentration that gives 50% inhibition. High values mean a need for much substance, low ones inhibition by little substance.
